{"source": "ChEMBL document CHEMBL1129929", "about": "“Analogues of methotrexate in rheumatoid arthritis. 1. Effects of 10-deazaaminopterin analogues on type II collagen-induced arthritis in mice” (J Med Chem, 1997)", "key": {"Mus musculus [1]": {"system": "Mus musculus", "experiment": "Incidence of disease(mouse type II collagen arthritis) was scored as the percentage of animals within each experimental group that exhibited joint or limb inflammation on day 30 at intraperitoneal of dose 5 mg/kg", "assay_type": "functional", "procedure,_shortened": "(§1)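 DBA/1 mice were immunized with bovine type II collagen (modified Courtenay method), with a collagen booster on day 21. Compounds were given ip starting 2 days before the first collagen challenge and every 2 days thereafter. Incidence was the percentage of animals per group with joint or limb inflammation, scored on days 23, 30, 37 and 44.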"}, "[2]": {"experiment": "Concentration required to inhibit the growth of chang liver cells", "assay_type": "functional", "conditions": "Homo sapiens"}, "Mus musculus [3]": {"system": "Mus musculus", "experiment": "Tested for antiinflammatory activity on mouse type II collagen arthritis as Paw swelling* of all animals in each group on day 37 at intraperitoneal dose of 12 mg/kg", "assay_type": "functional", "procedure,_shortened": "(§2)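 DBA/1 mice immunized with bovine type II collagen (Courtenay method, modified), antigen booster at day 21. Compounds given ip from 2 days before the first collagen challenge, then every 2 days. Hind paw dimensions (mm) measured for both limbs of all animals, expressed as mean ± SD. Eight mice per dose; untreated controls pooled from four experiments (48 animals).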"}, "Mus musculus [4]": {"system": "Mus musculus", "experiment": "Incidence of disease(mouse type II collagen arthritis) was scored as the percentage of animals within each experimental group that exhibited joint or limb inflammation on day 30 at intraperitoneal of dose 12 mg/kg", "assay_type": "functional", "procedure,_shortened": "as §1"}, "Mus musculus [5]": {"system": "Mus musculus", "experiment": "Incidence of disease(mouse type II collagen arthritis) was scored as the percentage of animals within each experimental group that exhibited joint or limb inflammation on day 23 at intraperitoneal dose of 2.5 mg/kg", "assay_type": "functional", "procedure,_shortened": "as §1"}, "Mus musculus [6]": {"system": "Mus musculus", "experiment": "Incidence of disease(mouse type II collagen arthritis) was scored as the percentage of animals within each experimental group that exhibited joint or limb inflammation on day 37 at intraperitoneal of dose 2.5 mg/kg", "assay_type": "functional", "procedure,_shortened": "as §1"}, "Mus musculus [7]": {"system": "Mus musculus", "experiment": "Incidence of disease(mouse type II collagen arthritis) was scored as the percentage of animals within each experimental group that exhibited joint or limb inflammation on day 23 at intraperitoneal of dose 12 mg/kg", "assay_type": "functional", "procedure,_shortened": "as §1"}, "Mus musculus [8]": {"system": "Mus musculus", "experiment": "Tested for antiinflammatory activity on mouse type II collagen arthritis as Paw swelling* of all animals in each group on day 30 at intraperitoneal dose of 12 mg/kg", "assay_type": "functional", "procedure,_shortened": "as §2"}, "Mus musculus [9]": {"system": "Mus musculus", "experiment": "Tested for antiinflammatory activity on mouse type II collagen arthritis as Paw swelling* of all animals in each group on day 44 at intraperitoneal dose of 12 mg/kg", "assay_type": "functional", "procedure,_shortened": "as §2"}, "Mus musculus [10]": {"system": "Mus musculus", "experiment": "Incidence of disease(mouse type II collagen arthritis) was scored as the percentage of animals within each experimental group that exhibited joint or limb inflammation on day 30 at intraperitoneal of dose 1.25 mg/kg", "assay_type": "functional", "procedure,_shortened": "as §1"}, "L1210": {"system": "L1210", "experiment": "Concentration required to inhibit the growth of L1210 cells", "assay_type": "functional, cell-based", "conditions": "Mus musculus"}, "Mus musculus [11]": {"system": "Mus musculus", "experiment": "Tested for antiinflammatory activity on mouse type II collagen arthritis as Paw swelling* of all animals in each group on day 30 at intraperitoneal dose of 1.25 mg/kg", "assay_type": "functional", "procedure,_shortened": "as §2"}, "Mus musculus [12]": {"system": "Mus musculus", "experiment": "Incidence of disease(mouse type II collagen arthritis) was scored as the percentage of animals within each experimental group that exhibited joint or limb inflammation on day 44 at intraperitoneal of dose 1.25 mg/kg", "assay_type": "functional", "procedure,_shortened": "as §1"}, "Mus musculus [13]": {"system": "Mus musculus", "experiment": "Incidence of disease(mouse type II collagen arthritis) was scored as the percentage of animals within each experimental group that exhibited joint or limb inflammation on day 30 at intraperitoneal of dose 2.5 mg/kg", "assay_type": "functional", "procedure,_shortened": "as §1"}, "Mus musculus [14]": {"system": "Mus musculus", "experiment": "Incidence of disease(mouse type II collagen arthritis) was scored as the percentage of animals within each experimental group that exhibited joint or limb inflammation on day 44 at intraperitoneal of dose 5 mg/kg", "assay_type": "functional", "procedure,_shortened": "as §1"}, "Mus musculus [15]": {"system": "Mus musculus", "experiment": "Tested for antiinflammatory activity on mouse type II collagen arthritis as Paw swelling* of all animals in each group on day 23 at intraperitoneal dose of 12 mg/kg", "assay_type": "functional", "procedure,_shortened": "as §2"}, "Mus musculus [16]": {"system": "Mus musculus", "experiment": "Incidence of disease(mouse type II collagen arthritis) was scored as the percentage of animals within each experimental group that exhibited joint or limb inflammation on day 23 at intraperitoneal dose of 1.25 mg/kg", "assay_type": "functional", "procedure,_shortened": "as §1"}, "Mus musculus [17]": {"system": "Mus musculus", "experiment": "Incidence of disease(mouse type II collagen arthritis) was scored as the percentage of animals within each experimental group that exhibited joint or limb inflammation on day 23 at intraperitoneal dose of 5 mg/kg", "assay_type": "functional", "procedure,_shortened": "as §1"}, "Mus musculus [18]": {"system": "Mus musculus", "experiment": "Tested for antiinflammatory activity on mouse type II collagen arthritis as Paw swelling* of all animals in each group on day 44 at intraperitoneal dose of 5 mg/kg", "assay_type": "functional", "procedure,_shortened": "as §2"}, "Mus musculus [19]": {"system": "Mus musculus", "experiment": "Incidence of disease(mouse type II collagen arthritis) was scored as the percentage of animals within each experimental group that exhibited joint or limb inflammation on day 37 at intraperitoneal of dose 1.25 mg/kg", "assay_type": "functional", "procedure,_shortened": "as §1"}, "Mus musculus [20]": {"system": "Mus musculus", "experiment": "Incidence of disease(mouse type II collagen arthritis) was scored as the percentage of animals within each experimental group that exhibited joint or limb inflammation on day 44 at intraperitoneal of dose 2.5 mg/kg", "assay_type": "functional", "procedure,_shortened": "as §1"}, "Mus musculus [21]": {"system": "Mus musculus", "experiment": "Tested for antiinflammatory activity on mouse type II collagen arthritis as Paw swelling* of all animals in each group on day 23 at intraperitoneal dose of 5 mg/kg", "assay_type": "functional", "procedure,_shortened": "as §2"}, "Mus musculus [22]": {"system": "Mus musculus", "experiment": "Tested for antiinflammatory activity on mouse type II collagen arthritis as Paw swelling* of all animals in each group on day 37 at intraperitoneal dose of 5 mg/kg", "assay_type": "functional", "procedure,_shortened": "as §2"}, "Mus musculus [23]": {"system": "Mus musculus", "experiment": "Tested for antiinflammatory activity on mouse type II collagen arthritis as Paw swelling* of all animals in each group on day 30 at intraperitoneal dose of 5 mg/kg", "assay_type": "functional", "procedure,_shortened": "as §2"}, "Mus musculus [24]": {"system": "Mus musculus", "experiment": "Incidence of disease(mouse type II collagen arthritis) was scored as the percentage of animals within each experimental group that exhibited joint or limb inflammation on day 44 at intraperitoneal of dose 12 mg/kg", "assay_type": "functional", "procedure,_shortened": "as §1"}, "Mus musculus [25]": {"system": "Mus musculus", "experiment": "Tested for antiinflammatory activity on mouse type II collagen arthritis as Paw swelling* of all animals in each group on day 23 at intraperitoneal dose of 2.25 mg/kg", "assay_type": "functional", "procedure,_shortened": "as §2"}, "Mus musculus [26]": {"system": "Mus musculus", "experiment": "Tested for antiinflammatory activity on mouse type II collagen arthritis as Paw swelling* of all animals in each group on day 37 at intraperitoneal dose of 2.25 mg/kg", "assay_type": "functional", "procedure,_shortened": "as §2"}, "Mus musculus [27]": {"system": "Mus musculus", "experiment": "Incidence of disease(mouse type II collagen arthritis) was scored as the percentage of animals within each experimental group that exhibited joint or limb inflammation on day 37 at intraperitoneal of dose 5 mg/kg", "assay_type": "functional", "procedure,_shortened": "as §1"}, "Mus musculus [28]": {"system": "Mus musculus", "experiment": "Tested for antiinflammatory activity on mouse type II collagen arthritis as Paw swelling* of all animals in each group onn day 44 at intraperitoneal dose of 2.25 mg/kg", "assay_type": "functional", "procedure,_shortened": "as §2"}, "Mus musculus [29]": {"system": "Mus musculus", "experiment": "Incidence of disease(mouse type II collagen arthritis) was scored as the percentage of animals within each experimental group that exhibited joint or limb inflammation on day 37 at intraperitoneal of dose 12 mg/kg", "assay_type": "functional", "procedure,_shortened": "as §1"}, "Mus musculus [30]": {"system": "Mus musculus", "experiment": "Tested for antiinflammatory activity on mouse type II collagen arthritis as Paw swelling* of all animals in each group on day 23 at intraperitoneal dose of 1.25 mg/kg", "assay_type": "functional", "procedure,_shortened": "as §2"}, "Mus musculus [31]": {"system": "Mus musculus", "experiment": "Tested for antiinflammatory activity on mouse type II collagen arthritis as Paw swelling* of all animals in each group on day 30 at intraperitoneal dose of 2.25 mg/kg", "assay_type": "functional", "procedure,_shortened": "as §2"}}, "data": [{"smiles": "CCC(Cc1cnc2nc(N)nc(N)c2n1)c1ccc(C(=O)NC(CCC(=O)O)C(=O)O)cn1", "note": "(configuration not stated)", "values": [{"measurement": "Animals", "setting": "Mus musculus [1]", "value": 63, "unit": "%"}, {"measurement": "IC50", "setting": "[2]", "value": 35, "unit": "nM"}, {"measurement": "Paw swelling", "setting": "Mus musculus [3]", "value": 2.59, "unit": "mm"}, {"measurement": "Animals", "setting": "Mus musculus [4]", "value": 25, "unit": "%"}, {"measurement": "Animals", "setting": "Mus musculus [5]", "value": 0, "unit": "%"}, {"measurement": "Animals", "setting": "Mus musculus [6]", "value": 75, "unit": "%"}, {"measurement": "Animals", "setting": "Mus musculus [7]", "value": 12, "unit": "%"}, {"measurement": "Paw swelling", "setting": "Mus musculus [8]", "value": 2.2, "unit": "mm"}, {"measurement": "Paw swelling", "setting": "Mus musculus [9]", "value": 2.86, "unit": "mm"}, {"measurement": "Animals", "setting": "Mus musculus [10]", "value": 38, "unit": "%"}, {"measurement": "IC50", "setting": "L1210", "value": 268, "unit": "nM"}, {"measurement": "Paw swelling", "setting": "Mus musculus [11]", "value": 2.24, "unit": "mm"}, {"measurement": "Animals", "setting": "Mus musculus [12]", "value": 100, "unit": "%"}, {"measurement": "Animals", "setting": "Mus musculus [13]", "value": 25, "unit": "%"}, {"measurement": "Animals", "setting": "Mus musculus [14]", "value": 88, "unit": "%"}, {"measurement": "Paw swelling", "setting": "Mus musculus [15]", "value": 2.21, "unit": "mm"}, {"measurement": "Animals", "setting": "Mus musculus [16]", "value": 12, "unit": "%"}, {"measurement": "Animals", "setting": "Mus musculus [17]", "value": 12, "unit": "%"}, {"measurement": "Paw swelling", "setting": "Mus musculus [18]", "value": 3.09, "unit": "mm"}, {"measurement": "Animals", "setting": "Mus musculus [19]", "value": 75, "unit": "%"}, {"measurement": "Animals", "setting": "Mus musculus [20]", "value": 75, "unit": "%"}, {"measurement": "Paw swelling", "setting": "Mus musculus [21]", "value": 2.15, "unit": "mm"}, {"measurement": "Paw swelling", "setting": "Mus musculus [22]", "value": 2.56, "unit": "mm"}, {"measurement": "Paw swelling", "setting": "Mus musculus [23]", "value": 2.32, "unit": "mm"}, {"measurement": "Animals", "setting": "Mus musculus [24]", "value": 100, "unit": "%"}, {"measurement": "Paw swelling", "setting": "Mus musculus [25]", "value": 2.15, "unit": "mm"}, {"measurement": "Paw swelling", "setting": "Mus musculus [26]", "value": 2.75, "unit": "mm"}, {"measurement": "Animals", "setting": "Mus musculus [27]", "value": 75, "unit": "%"}, {"measurement": "Paw swelling", "setting": "Mus musculus [28]", "value": 2.75, "unit": "mm"}, {"measurement": "Animals", "setting": "Mus musculus [29]", "value": 88, "unit": "%"}, {"measurement": "Paw swelling", "setting": "Mus musculus [30]", "value": 2.17, "unit": "mm"}, {"measurement": "Paw swelling", "setting": "Mus musculus [31]", "value": 2.18, "unit": "mm"}]}]}
